Most compounds without a hit are left out; they make up all but 2.3% or so of the library.
ARFGAP1 inhibitor – inhibitors of rat ARFGAP1. Q62848. Arfgap1-stimulated ARF1 GTP hydrolysis, GDP FP detection. inhibition, % at 16.5 µM. 360,000 tested, 0.26% active. AID 651572;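 active = inhibition above a per-plate limit, mean inhibition of low control wells plus 3 SD, cut at about 25% in these data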;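 note: 0% = DMSO wells with enzyme and 100% = wells lacking Arfgap1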
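Assay system: purified rat His6-Arfgap1 residues 1-136 (GAP domain); Reagent: human Δ17 ARF1 bound to GTP; Dosing: 16.5 µM single point, 1.26% DMSO; Times: GTP hydrolysis reaction 2 h at 25 °C; Signal: FP, GDP Alexa 633 tracer displaced from anti-GDP antibody, 620/688 nm; Measure: % inhibition from polarization.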
SKKanGAS inh – blocks kanamycin growth of S. pyogenes SKKanGAS strain; BacTiter-Glo, 6 h; 300,000 tested, 1.3% active; inhibition, % at 7.5 µM; AID 1662;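 active = mean replicate score, as percent of positive control median, at least 50; inconclusive = mean below 50 but one replicate at or above 50; inactive = mean and every replicate below 50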;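 note: strain carries kanamycin resistance gene driven by streptokinase promoter and grows in 40 µg/ml kanamycin; loss of luminescence reflects streptokinase promoter inhibition or plain growth inhibition; 0% = median of DMSO wells and 100% = positive control at its reference dose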
Calb FLC – C. albicans growth modulation with fluconazole. C. albicans CaCi-2 + fluconazole, Alamar Blue growth, 48 h. growth inhibition, % (no concentration beside the values). 300,000 tested, 0.57% active. AID 1979;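 active = growth inhibition above about 58% in most replicates, limit read from the data, passing the limit was not always enough; inconclusive = exactly half the replicates above a set limit; inactive = most replicates below a set limit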;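 note: all wells also contain fluconazole at 8 µg/ml as a sub-toxic cotreatment; 0% = median of DMSO wells and 100% = median of geldanamycin control wells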
ASAP1 GAP inh – ASAP1 ArfGAP inhibition; ASAP1-stimulated ARF1 GTP hydrolysis, GDP FP detection; inhibition, % at 16.5 µM; Q9ULH1; 360,000 tested, 0.19% active; in the data active = inhibition above about 25%;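 note: 0% = vehicle with enzyme and substrate and 100% = no enzyme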
Target sequence (Q9ULH1 325-724 limits assumed): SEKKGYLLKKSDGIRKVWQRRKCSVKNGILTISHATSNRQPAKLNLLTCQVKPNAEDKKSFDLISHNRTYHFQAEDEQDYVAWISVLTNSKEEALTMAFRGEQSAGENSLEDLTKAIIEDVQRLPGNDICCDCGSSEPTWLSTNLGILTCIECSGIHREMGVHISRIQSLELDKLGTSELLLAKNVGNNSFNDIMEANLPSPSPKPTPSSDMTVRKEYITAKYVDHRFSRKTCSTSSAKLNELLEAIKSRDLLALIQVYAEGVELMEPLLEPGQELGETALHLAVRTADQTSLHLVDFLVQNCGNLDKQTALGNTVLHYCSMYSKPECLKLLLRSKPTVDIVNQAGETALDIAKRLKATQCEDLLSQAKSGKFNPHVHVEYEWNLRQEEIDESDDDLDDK
sPLA2-III inh – Inhibits HGIII-sPLA2 liposome hydrolysis, primary screen. QFRET BODIPY PC-A2 liposome hydrolysis, fluorescence. Q9NZ20. 370,000 tested, 0.56% active. inhibition, % at 12.2 µM;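 active = inhibition above mean plus 3 SD of compounds lying within the high and low control bounds, cut at about 19% in these data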;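 note: 0% = median of test compound wells and 100% = no enzyme DMSO wells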
* hit, by the source's call; ? = inconclusive; . = not tested or not shown.

SMILES	ARFGAP1 inhibitor	SKKanGAS inh	Calb FLC	ASAP1 GAP inh	sPLA2-III inh
CCCCCCCCN1C(=O)[C@@H](CC(=O)N2CCSCC2)C[C@@]2(C(=O)OC)C1=C[C@H](C1CCCC1)O[C@@H]2C	8	.	.	2	0
O=C(Nc1ccc(C(O)(C(F)(F)F)C(F)(F)F)cc1)c1c(F)cccc1F	.	.	.	.	-24
C#CCNC(=O)C[C@H]1C[C@@]2(C(=O)OC)C(=C[C@H](C(C)(C)C)O[C@@H]2C)N(CCc2ccc(OC)c(OC)c2)C1=O	3	.	.	-6	6
COc1ccc(-c2ccc([C@H]3[C@@H]4C=CCC[C@@]4(C)C(=O)N3Cc3ccccc3)c(F)c2)cc1OC	0	52*	-1	-1	-17
COc1ccc(CCn2c(C3CCCCC3)nc3c(c(=O)c4ccccc4n3C)c2=O)cc1	-6	68*	45	-10	6
O=C(O)C1Nc2c(Cl)cc(Cl)c(Cl)c2C2C=CCC12 (centres undefined)	2	7	12	6	-2
C=CCCC1CN(Cc2ccc(OC)cc2)S(=O)(=O)c2c(NCc3cc(OC)c(OC)c(OC)c3)cccc2O1 (centres undefined)	5	.	.	7	-12
OC[C@@H]1CN(Cc2ccccc2)C[C@H](n2cnc3c(NCc4ccc(F)cc4)ncnc32)O1	-5	.	.	8	-12
Cc1cc(C)nc(SCC(=O)NC2=NN=C(c3ccc(Br)cc3)CS2)n1	-8	99*	-5	4	-3
C=CCNc1nc(-c2sc(NC(=O)C(C)(C)C)nc2C)c(-n2cc(-c3ccccc3)nn2)s1	14	.	.	-3	-22
NC(=O)c1c(NC(=O)c2ccco2)sc2c1CCC2	-3	-12	92*	16	-1
COc1cccc(C(=O)NC(=S)N2c3ccccc3CC2C)c1OC (centres undefined)	2	-3	-2	-5	14
CC(C)=CCCC1=CC[C@H]2[C@@H](C1)C(C(C)C)=CC(=O)[C@@]2(C)O	7	.	.	-2	15
Nc1nonc1C(=O)N/N=C/c1cc(Br)ccc1O	-7	-6	101*	-6	-8
COc1cccc(/C=N/NC(=S)NC2CC3CC2C2C=CCC32)c1O (centres undefined)	-3	109*	13	-4	8
CC1CCC(C(=O)c2c(O)c3ccccc3oc2=O)CC1 (centres undefined)	15	53*	108*	-9	1
Cc1ccc2c(c1)C1CS(=O)(=O)N(CC(C)C)CN1C2 (centres undefined)	.	.	.	.	7
C/C(N)=C(/C#N)C(=O)CSc1nc2ccccc2c(=O)n1Cc1ccc(F)cc1	0	27	-1	-11	8
CCOc1ccc(/C=C2/Sc3ccc(C(=O)NCC4CCCO4)cc3N(C)C2=O)cc1OC (centres undefined)	-9	26	-3	18	-15
O=C1/C(=C\c2cc(Br)cc(Br)c2O)SC(=S)N1Cc1ccccc1	.	79*	1	.	.
Cc1nc(=S)c2c([nH]1)-c1ccccc1CC21CCCCC1	-2	100*	-2	-17	1
CCOc1ccc(OCC(=O)Nc2ccc(N3CCCCC3)cc2)cc1	23	-4	-5	-3	13
NC(=O)c1c(NC(=O)c2ccncc2)sc2c1CCCC2	10	-26	73*	-14	0
O=C(COc1ccc([N+](=O)[O-])cc1)Nc1nc(-c2ccccn2)cs1	-6	57*	4	-1	15
O=C(c1ccc2c3c(cccc13)CC2)C1CCCN(Cc2ccccn2)C1 (centres undefined)	-9	69*	-2	-3	-1
SMILES	ARFGAP1 inhibitor	SKKanGAS inh	Calb FLC	ASAP1 GAP inh	sPLA2-III inh
S=C1NC[C@H](CC2CCCCC2)N1CC1CCCCC1	-9	61*	-7	-13	-5
O=C(c1ccoc1)N1CCC2(CC1)Oc1ccc(F)cc1C(=O)C21CC(c2ccccc2)=NO1 (centres undefined)	-10	16	92*	-14	1
CCCCSc1nc(C)cc(SCC(=O)N/N=C/c2cccc(OC)c2O)n1	4	70*	-16	-2	-4
CCCCOCCCNC(=O)C[C@H]1C[C@@]2(C(=O)OC)C(=C[C@H](C(C)(C)C)O[C@@H]2C)N(Cc2ccc3c(c2)OCO3)C1=O	9	.	.	-2	9
Cc1ccnc(NC(c2ccsc2)c2ccc3ccc(C)nc3c2O)c1 (centres undefined)	9	93*	-6	4	19
NC(=S)N=Nc1ccc(NN=C(N)N)cc1	11	106*	.	0	0
CC1(C)CC(=O)C=C(Nc2ccccc2NC(=O)c2cc(Cl)ccc2F)C1	.	.	.	.	2
COc1ccc(Nc2nnc(SCC(=O)NC3CCCC3)s2)cc1	-5	.	.	-15	2
COc1ccc(C(=O)NNC(=S)NC(=O)c2ccc(Br)o2)cc1OC	2	66*	-1	8	19
O=C(Nc1nnc(-c2ccncc2)o1)c1ccc(Br)s1	-15	53*	51	2	-3

Screens as filed in PubChem BioAssay.
